Assay results from ChEMBL document CHEMBL1649427, “Inactivation of the glycoside hydrolase NagZ attenuates antipseudomonal beta-lactam resistance in Pseudomonas aeruginosa” (Antimicrob Agents Chemother, 2009).
Converted amounts (≈) assume the structure as drawn.

Tests used:
Pseudomonas aeruginosa [1] = experiment: Antimicrobial activity against ampDDh3 gene-deficient Pseudomonas aeruginosa PAO1 after 18 hrs by broth microdilution method in presence; type: functional; conditions: PAO1, 18 h
Summary of the method: (§1)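 Wells are then inoculated with 100 μl culture and incubated 18 h at 37°C. The MIC is the lowest concentration with no growth. Triplicate determinations.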

Pseudomonas aeruginosa [2] = experiment: Antimicrobial activity against ampDh3 gene-deficient Pseudomonas aeruginosa PAO1 after 18 hrs by broth microdilution method in presence; type: functional; conditions: PAO1, 18 h; summary of the method: as §1
Pseudomonas aeruginosa [3] = experiment: Antimicrobial activity against nagZ gene-deficient Pseudomonas aeruginosa PAO1 after 18 hrs by broth microdilution method; type: functional; conditions: PAO1, 18 h
Summary of the method: (§2)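 CLSI broth microdilution in cation-adjusted Mueller-Hinton medium with serial β-lactam dilutions. Each well holds 200 μl broth inoculated with ~10⁴ cells from starter cultures at OD600 ~0.5. Plates shaken at 37°C for 18 h. The MIC is read as the lowest antibiotic concentration showing no growth. Triplicate determinations.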

Pseudomonas aeruginosa [4] = experiment: Antimicrobial activity against ampDDh2 and ampDh3 gene-deficient Pseudomonas aeruginosa PAO1 after 18 hrs using […] by agar diffusion method; type: functional
Summary of the method: (§3)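 Cultures grown in Mueller-Hinton broth at 37°C to OD600 ~0.5, pelleted, resuspended in 2 ml broth and streaked on Mueller-Hinton agar. […] Inhibition zone diameter measured after overnight incubation at 37°C. Triplicate determinations.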

Pseudomonas aeruginosa [5] = experiment: Antimicrobial activity against Pseudomonas aeruginosa PAO1 after 18 hrs by using 30 ug/disk by agar diffusion method in presence of 0.5 mM nagZ inhibitor EtBuPUG; type: functional; summary of the method: as §3
Pseudomonas aeruginosa [6] = experiment: Antimicrobial activity against ampD gene-deficient Pseudomonas aeruginosa PAO1 after 18 hrs by broth microdilution method in presence of 0.5 mM nagZ inhibitor EtBuPUG; type: functional; conditions: PAO1, 18 h; summary of the method: as §1
Pseudomonas aeruginosa [7] = experiment: Antimicrobial activity against Pseudomonas aeruginosa PAO1 harboring deltaampD::lox deltaampDh2::lox delta ampDh3::lox and plasmid pUCP27 after 18 hrs by Etest; type: functional; conditions: PAO1, 18 h
Summary of the method: (§4)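 Etest strips on Mueller-Hinton agar supplemented with 75 μg/ml tetracycline to maintain the vector or complementation plasmid, run per the manufacturer's recommendations; triplicate determinations.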

Pseudomonas aeruginosa [8] = experiment: Antimicrobial activity against ampDDh2 and ampDh3 gene-deficient Pseudomonas aeruginosa PAO1 after 18 hrs by broth microdilution method in presence of 0.5 mM nagZ inhibitor EtBuPUG; type: functional; conditions: PAO1, 18 h; summary of the method: as §1
Pseudomonas aeruginosa [9] = experiment: Antimicrobial activity against ampDh2 and ampDh3 gene-deficient Pseudomonas aeruginosa PAO1 after 18 hrs by broth microdilution method in presence of 0.5 mM nagZ inhibitor EtBuPUG; type: functional; conditions: PAO1, 18 h; summary of the method: as §1
Pseudomonas aeruginosa [10] = experiment: Antimicrobial activity against Pseudomonas aeruginosa PAO1 after 18 hrs by broth microdilution method; type: functional; conditions: PAO1, 18 h; summary of the method: as §2
Pseudomonas aeruginosa [11] = experiment: Ratio of MIC for ampDh2 gene-deficient Pseudomonas aeruginosa PAO1 after 18 hrs by broth microdilution method in presence of 0.5 mM nagZ inhibitor EtBuPUG to MIC for ampDh2 gene-deficient Pseudomonas aeruginosa PAO1 in absence of nagZ inhibitor EtBuPUG; type: functional
Summary of the method: (§5)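 Broth microdilution in Mueller-Hinton broth. Serial β-lactam dilutions in 80 μl broth, plus 20 μl EtBuPUG (5 mM stock in H₂O) or 20 μl H₂O, then 100 μl culture grown to OD600 ~0.5. Plates incubated at 37°C for 18 h. MIC read as the antibiotic concentration in wells with no growth, with and without inhibitor. Triplicate.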

Pseudomonas aeruginosa [12] = experiment: Antimicrobial activity against ampDDh2 and ampDh3 gene-deficient Pseudomonas aeruginosa PAO1 after 18 hrs using […] by agar diffusion method in presence of 0.5 mM nagZ inhibitor EtBuPUG; type: functional
Summary of the method: (§6)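 Cultures grown in Mueller-Hinton broth at 37°C to OD600 ~0.5, pelleted, resuspended in 2 ml broth and streaked on Mueller-Hinton agar. Inhibition zone diameter measured after overnight incubation at 37°C. Triplicate determinations.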

Pseudomonas aeruginosa [13] = experiment: Antimicrobial activity against ampDh2 and ampDh3 gene-deficient Pseudomonas aeruginosa PAO1 after 18 hrs by broth microdilution method; type: functional; conditions: PAO1, 18 h; summary of the method: as §1
Pseudomonas aeruginosa [14] = experiment: Antimicrobial activity against Pseudomonas aeruginosa PAO1 harboring deltaampD::lox deltaampDh2::lox deltaampDh3::lox deltanagZ::Gm after 18 hrs by Etest; type: functional; conditions: PAO1, 18 h
Summary of the method: (§7)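 Etest strips on Mueller-Hinton agar plates, run per the manufacturer's recommendations; MICs determined in triplicate.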

Pseudomonas aeruginosa [15] = experiment: Antimicrobial activity against ampDDh2 gene-deficient Pseudomonas aeruginosa PAO1 after 18 hrs by broth microdilution method in presence; type: functional; conditions: PAO1, 18 h; summary of the method: as §1
Pseudomonas aeruginosa [16] = experiment: Antimicrobial activity against Pseudomonas aeruginosa PAO1 after 18 hrs by broth microdilution method in presence of 0.5 mM nagZ inhibitor EtBuPUG; type: functional; conditions: PAO1, 18 h; summary of the method: as §1
Pseudomonas aeruginosa [17] = experiment: Antimicrobial activity against ampDh2 gene-deficient Pseudomonas aeruginosa PAO1 using 30 ug/disk by agar diffusion method; type: functional; summary of the method: as §6
Pseudomonas aeruginosa [18] = experiment: Antimicrobial activity against Pseudomonas aeruginosa PAO1 after 18 hrs by using 30 ug/disk by agar diffusion method; type: functional; summary of the method: as §6
Pseudomonas aeruginosa [19] = experiment: Ratio of MIC for Pseudomonas aeruginosa PAO1 harboring deltaampD::lox deltaampDh2::lox deltaampDh3::lox to MIC for Pseudomonas aeruginosa PAO1 harboring deltaampD::lox deltaampDh2::lox deltaampDh3::lox deltanagZ::Gm
Pseudomonas aeruginosa [20] = experiment: Antimicrobial activity against ampD gene-deficient Pseudomonas aeruginosa PAO1 after 18 hrs by broth microdilution method in absence of EtBuPUG; conditions: PAO1, 18 h
Pseudomonas aeruginosa [21] = experiment: Antimicrobial activity against ampDDh2 gene-deficient Pseudomonas aeruginosa PAO1 after 18 hrs by broth microdilution method in presence of 0.5 mM nagZ inhibitor EtBuPUG; type: functional; conditions: PAO1, 18 h; summary of the method: as §1
Pseudomonas aeruginosa [22] = experiment: Antimicrobial activity against ampDh3 gene-deficient Pseudomonas aeruginosa PAO1 after 18 hrs by broth microdilution method in presence of 0.5 mM nagZ inhibitor EtBuPUG; type: functional; conditions: PAO1, 18 h; summary of the method: as §1
Pseudomonas aeruginosa [23] = experiment: Ratio of MIC for ampD gene-deficient Pseudomonas aeruginosa PAO1 after 18 hrs by broth microdilution method presence of 0.5 mM nagZ inhibitor EtBuPUG to MIC for […] gene-deficient Pseudomonas aeruginosa PAO1 in absence of nagZ inhibitor EtBuPUG; type: functional; summary of the method: as §5
Pseudomonas aeruginosa [24] = experiment: Ratio of MIC for ampDh3 gene-deficient Pseudomonas aeruginosa PAO1 after 18 hrs by broth microdilution method presence of 0.5 mM nagZ inhibitor EtBuPUG to MIC for ampDh3 gene-deficient Pseudomonas aeruginosa PAO1 in absence of nagZ inhibitor EtBuPUG; type: functional; summary of the method: as §5
Pseudomonas aeruginosa [25] = experiment: Antimicrobial activity against Pseudomonas aeruginosa PAO1 harboring deltaampD::lox deltaampDh2::lox delta ampDh3::lox and wild type nagZ gene after 18 hrs by Etest; type: functional; conditions: PAO1, 18 h; summary of the method: as §4
Pseudomonas aeruginosa [26] = experiment: Antimicrobial activity against ampDh2 gene-deficient Pseudomonas aeruginosa PAO1 after 18 hrs by broth microdilution method in absence of EtBuPUG; conditions: PAO1, 18 h
Pseudomonas aeruginosa [27] = experiment: Antimicrobial activity against ampDh2 gene-deficient Pseudomonas aeruginosa PAO1 using 30 ug/disk by agar diffusion method in presence of 0.5 mM nagZ inhibitor EtBuPUG; type: functional; summary of the method: as §3
Pseudomonas aeruginosa [28] = experiment: Antimicrobial activity against Pseudomonas aeruginosa PAO1 harboring deltaampD::lox deltaampDh2::lox delta ampDh3::lox after 18 hrs by Etest; type: functional; conditions: PAO1, 18 h; summary of the method: as §7
Pseudomonas aeruginosa [29] = experiment: Antimicrobial activity against ampDh2 gene-deficient Pseudomonas aeruginosa PAO1 after 18 hrs by broth microdilution method in presence of 0.5 mM nagZ inhibitor EtBuPUG; type: functional; conditions: PAO1, 18 h; summary of the method: as §1
Pseudomonas aeruginosa [30] = experiment: Antimicrobial activity against ampDDh3 gene-deficient Pseudomonas aeruginosa PAO1 after 18 hrs by broth microdilution method in presence of 0.5 mM nagZ inhibitor EtBuPUG; type: functional; conditions: PAO1, 18 h; summary of the method: as §1

Q: What does the source list for `CC(C)(O/N=C(\C(=O)N[C@@H]1C(=O)N2C(C(=O)[O-])=C(C[n+]3ccccc3)CS[C@H]12)c1csc(N)n1)C(=O)O` [CEFTAZIDIME]?
A: MIC (Pseudomonas aeruginosa [1]): 48 µg/mL (≈ 87.8 µM); MIC (Pseudomonas aeruginosa [2]): 1 µg/mL (≈ 1.83 µM); MIC (Pseudomonas aeruginosa [3]): 0.5 µg/mL (≈ 0.915 µM); inhibition zone (IZ) (Pseudomonas aeruginosa [4]): 9.2 mm; inhibition zone (IZ) (Pseudomonas aeruginosa [5]): 13.1 mm; MIC (Pseudomonas aeruginosa [6]): 4 µg/mL; MIC (Pseudomonas aeruginosa [7]): 12 µg/mL (≈ 22 µM); MIC (Pseudomonas aeruginosa [8]): 48 µg/mL; MIC (Pseudomonas aeruginosa [9]): 0.75 µg/mL; MIC (Pseudomonas aeruginosa [10]): 1 µg/mL (≈ 1.83 µM); Ratio (Pseudomonas aeruginosa [11]): 4; inhibition zone (IZ) (Pseudomonas aeruginosa [12]): 9.5 mm; MIC (Pseudomonas aeruginosa [13]): 0.75 µg/mL (≈ 1.37 µM); MIC (Pseudomonas aeruginosa [14]): 12 µg/mL (≈ 22 µM); MIC (Pseudomonas aeruginosa [15]): 12 µg/mL (≈ 22 µM); MIC (Pseudomonas aeruginosa [16]): 0.5 µg/mL; inhibition zone (IZ) (Pseudomonas aeruginosa [17]): 10.1 mm; inhibition zone (IZ) (Pseudomonas aeruginosa [18]): 11.4 mm; Ratio (Pseudomonas aeruginosa [19]): 4; MIC (Pseudomonas aeruginosa [20]): 8 µg/mL (≈ 14.6 µM); MIC (Pseudomonas aeruginosa [21]): 6 µg/mL; MIC (Pseudomonas aeruginosa [22]): 0.5 µg/mL; Ratio (Pseudomonas aeruginosa [23]): 2; Ratio (Pseudomonas aeruginosa [24]): 2; MIC (Pseudomonas aeruginosa [25]): 48 µg/mL (≈ 87.8 µM); MIC (Pseudomonas aeruginosa [26]): 0.75 µg/mL (≈ 1.37 µM); inhibition zone (IZ) (Pseudomonas aeruginosa [27]): 12.3 mm; MIC (Pseudomonas aeruginosa [28]): 48 µg/mL (≈ 87.8 µM); MIC (Pseudomonas aeruginosa [29]): 0.19 µg/mL; MIC (Pseudomonas aeruginosa [30]): 48 µg/mL
